Bioassay records deposited in PubChem by Johns Hopkins Ion Channel Center.
MrgX1 agonist = agonists of human MrgX1 receptor, primary screen, HEK293 cells, Fluo-4 calcium flux | Mas-related G-protein coupled receptor member X1 (Homo sapiens), Q96LB2 | Fluo-4 calcium fluorescence, agonist mode; active compounds read high | B-score at 10 µM | 0.44% of 310,000 active | AID 588627, 2011;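 active = calcium response B-score plate-corrected fluorescence ratio at least 3 library SD, with starting fluorescence B-score inside 5 SD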
Target sequence (Q96LB2 whole entry, looked up): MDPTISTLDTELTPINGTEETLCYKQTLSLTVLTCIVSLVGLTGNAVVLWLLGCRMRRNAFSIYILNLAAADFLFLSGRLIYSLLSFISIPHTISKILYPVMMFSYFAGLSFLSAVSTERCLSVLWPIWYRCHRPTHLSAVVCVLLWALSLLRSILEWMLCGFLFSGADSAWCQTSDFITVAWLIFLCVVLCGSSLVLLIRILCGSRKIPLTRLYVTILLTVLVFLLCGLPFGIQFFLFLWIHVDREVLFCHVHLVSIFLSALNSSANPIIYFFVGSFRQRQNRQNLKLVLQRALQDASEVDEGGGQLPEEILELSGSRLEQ
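Test system: HEK293 cells stably expressing human MrgX1 receptor; amount: 15,000 cells per well; doses: compound delivered in addition one of three; times: overnight plating before 1 h dye loading; detection: Fluo-4 NW calcium-flux fluorescence, kinetic read; read-out basis: B-scored fluorescence response ratio; controls: positive and negative controls per plate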
RGS4 act = RGS4 potentiators or activators, primary screen, cell-based, HEK293 M3R inducible RGS4, calcium flux; carbachol calcium flux Fluo4; active compounds read low; B-score at 10 µM; 0.92% of 310,000 active;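 active = B-score of the integrated calcium signal more than 4 SD below the library mean, with starting fluorescence not abnormally high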;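 also: negative B-score means reduced calcium response which marks RGS4 activation or potentiation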
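Material: M3R-expressing HEK293 line, RGS4 induced by doxycycline | Schedule: Overnight RGS4 induction, 30 min dye load 37 °C, 20 min compound RT | Measured by: Fluo4 fluorescence kinetic imaging of calcium | Read-out: Integrated calcium ratio converted to B score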
RGS4 block = RGS4 inhibitors, primary screen, cell-based, HEK293 M3R inducible RGS4, calcium flux | Regulator of G-protein signaling 4 (Homo sapiens), P49798 | Fluo-4 calcium flux; active compounds read high; triggered by carbachol at its EC20 | B-score at 10 µM | 0.45% of 310,000 active | AID 463165, 2010;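 active = B-score, a plate-corrected calcium signal, over three deviations above library mean, with baseline fluorescence within five deviations of library mean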;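 also: RGS4 expression induced by doxycycline in cells with stable M3 receptor; B-score is computed from the integrated fluorescence ratio over baseline after carbachol; higher B-score means a larger calcium signal and so more RGS4 inhibition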
Target sequence (P49798 whole entry, looked up): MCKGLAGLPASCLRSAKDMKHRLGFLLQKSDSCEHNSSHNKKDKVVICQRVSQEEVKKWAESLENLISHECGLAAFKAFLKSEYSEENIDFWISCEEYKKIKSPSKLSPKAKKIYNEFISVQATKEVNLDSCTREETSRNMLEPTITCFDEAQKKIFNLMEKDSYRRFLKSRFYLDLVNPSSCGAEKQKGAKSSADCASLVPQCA
MrgX1 antagonist = antagonists of human MrgX1 receptor, primary screen, HEK293 cells, Fluo-4 calcium flux | BAM8-22 antagonism; active compounds read low | B-score at 10 µM | 1.3% of 310,000 active;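 active = calcium-response B-score plate-corrected more than 3 library SD below zero, starting fluorescence within 5 deviations, no agonist response on first addition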;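 also: peak minus trough fluorescence over baseline after final BAM8-22 challenge near maximal dose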
MrgX1 PAM = positive allosteric modulators of MrgX1, primary screen, HEK293 cells, Fluo-4 calcium flux. FDSS; active compounds read high. B-score at 10 µM. 0.63% of 310,000 active. AID 588675, 2011;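 active = plate-corrected calcium response at least 3 library SD above typical, normal starting fluorescence, not activating the receptor alone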;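 also: compound read alongside a low EC10 to EC30 dose of BAM8-22 agonist; peak minus trough fluorescence over baseline measured at the second addition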
MrgX1 ant reconf = MrgX1 receptor antagonists, duplicate retest, confirmation, HEK293 cells, Fluo-4 calcium flux; BAM8-22 calcium flux; active compounds read low; shares compounds with MrgX1 antagonist; remaining BAM8-22 calcium response % of control (active compounds read low), % at 10 µM; 19% of 2,300 active; AID 602420, 2012;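 active = remaining agonist calcium response no higher than 100% minus 3 SD of agonist-only control wells, with starting fluorescence near control levels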;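 also: agonist BAM8-22 given at a near maximal EC90 to ECmax level; peak minus minimum fluorescence divided by baseline after agonist addition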
HEK293 Ca flux = nonspecific calcium signal in parental HEK293, confirmation, counter-screen for MrgX1 antagonist project, parental HEK293 cells, Fluo-4 calcium flux; shares compounds with MrgX1 antagonist; Fluo-4 calcium fluorescence, FDSS; fluorescence ratio F(max-min)/F0 at 10 µM; 2% of 4,000 active; AID 624111, 2012;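 active = duplicate-averaged calcium fluorescence ratio at least three times the standard deviation of buffer wells, a nonspecific response in parental cells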
HEK293 Ca counter = calcium response in parental HEK293 cells, primary screen, counter-screen for MrgX1 allosteric activator project, cell-based, Fluo-4 calcium flux, duplicate | 0.4% of 4,000 active | fluorescence ratio F(max-min)/F0 at 10 µM | shares compounds with MrgX1 antagonist | Fluo-4 fluorescence ratio; active compounds read high;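 active = calcium fluorescence ratio, averaged over duplicates, at least 3 SD of the buffer-well ratio, meaning a nonspecific response in receptor-free cells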;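 also: untransfected parental HEK293 lacking MrgX1 used as counterscreen for MrgX1 allosteric activators; fluorescence change taken during the second addition on a kinetic imager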
HEK293 Ca cntr2 = calcium response in parental HEK293 cells, primary screen, counter-screen for MrgX1 agonist project, cell-based, Fluo-4 calcium flux, duplicate, agonist mode; 8.7% of 4,000 active; Fluo-4 calcium fluorescence (FDSS); active compounds read high; fluorescence ratio F(max-min)/F0 at 10 µM; shares compounds with MrgX1 antagonist;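 active = calcium fluorescence ratio at least three times the spread of buffer wells, meaning a non-specific response in parental cells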
An asterisk follows results filed as active. The list is not random: actives were taken first. Their share in the collection is about 3.5%.

Screening COc1cc(/C=C2\SC(N3CCc4ccccc4C3)=NC2=O)cc(OC)c1OC returned MrgX1 agonist inactive, RGS4 act inactive, RGS4 block inactive, MrgX1 antagonist inactive and MrgX1 PAM inactive.
Screening CCN=C(NCC)SC1CC(=O)N(c2ccccc2)C1=O (stereo not given) returned MrgX1 agonist inactive, RGS4 act inactive, RGS4 block inactive, MrgX1 antagonist -8.2*, MrgX1 PAM inactive, MrgX1 ant reconf inactive, HEK293 Ca flux inactive, HEK293 Ca counter inactive and HEK293 Ca cntr2 inactive.
CCn1c(SCC(=O)Nc2cccc(C)n2)nc2c1c(=O)n(C)c(=O)n2C was read as MrgX1 agonist inactive, RGS4 act inactive, RGS4 block inactive, MrgX1 antagonist -5.9*, MrgX1 PAM inactive, MrgX1 ant reconf inactive, HEK293 Ca flux inactive, HEK293 Ca counter inactive and HEK293 Ca cntr2 inactive.
Screening Cn1c(SCC(=O)Nc2cccc(F)c2)nc2c(c1=O)SCC2 returned MrgX1 agonist inactive, RGS4 act inactive, RGS4 block inactive, MrgX1 antagonist -8.8*, MrgX1 PAM inactive, MrgX1 ant reconf inactive, HEK293 Ca flux inactive, HEK293 Ca counter inactive and HEK293 Ca cntr2 inactive.
`Cc1ccc(Nc2nnc(SCc3cc(=O)n4ccsc4n3)s2)c(C)c1` gave MrgX1 agonist inactive, RGS4 act inactive, RGS4 block inactive, MrgX1 antagonist -7*, MrgX1 PAM inactive, MrgX1 ant reconf inactive, HEK293 Ca flux inactive, HEK293 Ca counter inactive and HEK293 Ca cntr2 inactive.
For CCOP(=O)(OCC)/C(C#N)=C/c1c[nH]c2ccccc12 the results were MrgX1 agonist inactive, RGS4 act inactive, RGS4 block inactive, MrgX1 antagonist inactive and MrgX1 PAM inactive.
For CCC(C)(C)c1nnc(NC(=O)CCC2CCCCC2)s1 the results were MrgX1 agonist inactive, RGS4 act inactive, RGS4 block inactive, MrgX1 antagonist inactive and MrgX1 PAM inactive.
For O=C(c1ccc2c(c1)OCO2)[C@@H]1[C@@H]2C(=O)N(C3CCCCC3)C(=O)[C@@H]2C2c3ccccc3C=CN21 (stereo not given in full) the results were RGS4 act inactive and RGS4 block inactive.
Screening COC(=O)CNc1nc(-c2cccnc2)nc2ccccc12 returned MrgX1 agonist inactive, MrgX1 antagonist inactive and MrgX1 PAM inactive.
Screening O=C(Oc1cccc(-n2cnnn2)c1)c1ccco1 returned MrgX1 agonist inactive, RGS4 act inactive, RGS4 block inactive, MrgX1 antagonist -6.5*, MrgX1 PAM inactive, MrgX1 ant reconf 79%*, HEK293 Ca flux inactive, HEK293 Ca counter inactive and HEK293 Ca cntr2 inactive.
For CC1CCCN(C(=O)Nc2ccc(Br)cc2Cl)C1 (stereo not given) the results were MrgX1 agonist inactive, RGS4 act inactive, RGS4 block inactive, MrgX1 antagonist inactive and MrgX1 PAM inactive.
Screening Cc1ccc(NC(=O)CCN2C(=O)CSC2=O)c(C)c1 returned MrgX1 agonist inactive, RGS4 act inactive, RGS4 block inactive, MrgX1 antagonist -4.6*, MrgX1 PAM inactive, MrgX1 ant reconf inactive, HEK293 Ca flux inactive, HEK293 Ca counter inactive and HEK293 Ca cntr2 inactive.
`Cc1ccc(NC(=O)C2CCN(S(=O)(=O)c3ccc4c(c3)C(C)(C)C(=O)N4C)CC2)c(C)c1` gave MrgX1 agonist inactive, RGS4 act inactive, RGS4 block inactive, MrgX1 antagonist inactive and MrgX1 PAM inactive.
For COc1ccccc1/C=N/NC(=O)CC(=O)NCc1ccccc1 the results were MrgX1 agonist inactive, RGS4 act inactive, RGS4 block inactive, MrgX1 antagonist inactive and MrgX1 PAM inactive.
Cc1cccc(NC(=O)COc2ccc(-c3nn(C)c(=O)c4ccccc34)cc2)c1 was read as MrgX1 agonist inactive, RGS4 act inactive, RGS4 block inactive, MrgX1 antagonist inactive and MrgX1 PAM inactive.
For O=C(O)CCCn1cc(NC(=O)c2ccco2)cn1 the results were MrgX1 agonist inactive, RGS4 act inactive, RGS4 block inactive, MrgX1 antagonist inactive and MrgX1 PAM inactive.
`CCc1c(C)c2c(C)nn(-c3ccccc3)c2[nH]c1=O` gave MrgX1 agonist inactive, RGS4 act inactive, RGS4 block inactive, MrgX1 antagonist -4.6*, MrgX1 PAM inactive, MrgX1 ant reconf 85%*, HEK293 Ca flux inactive, HEK293 Ca counter inactive and HEK293 Ca cntr2 inactive.
For CCOC(=O)C1CCN(C(=O)c2sc3nc(-c4ccc(F)cc4)cn3c2C)CC1 the results were MrgX1 agonist inactive, RGS4 act inactive, RGS4 block inactive, MrgX1 antagonist -5.8*, MrgX1 PAM inactive, MrgX1 ant reconf inactive, HEK293 Ca flux inactive, HEK293 Ca counter inactive and HEK293 Ca cntr2 inactive.
For Cn1c(SCC(=O)Nc2ccc(C(N)=O)cc2)nc2c(c1=O)SCC2 the results were MrgX1 agonist inactive, RGS4 act inactive, RGS4 block inactive, MrgX1 antagonist inactive and MrgX1 PAM inactive.
Screening CCOC(=O)c1ccc(NC(=O)c2ccc(C)c(S(=O)(=O)N3CCOCC3)c2)cc1 returned MrgX1 agonist inactive, RGS4 act inactive, RGS4 block inactive, MrgX1 antagonist -11*, MrgX1 PAM inactive, MrgX1 ant reconf 21%*, HEK293 Ca flux inactive, HEK293 Ca counter inactive and HEK293 Ca cntr2 inactive.
CC(C)c1cc(O)c(-c2ccccc2)c(=O)n1-c1ccc(Cl)cc1 was read as MrgX1 agonist inactive, RGS4 act inactive, RGS4 block inactive, MrgX1 antagonist inactive and MrgX1 PAM inactive.
For CCC1(c2ccc(F)cc2)NC(=O)N(CC(=O)c2cc(C)n(C3CC3)c2C)C1=O (stereo not given) the results were MrgX1 agonist inactive, RGS4 act inactive, RGS4 block inactive, MrgX1 antagonist -6.3*, MrgX1 PAM inactive, MrgX1 ant reconf inactive, HEK293 Ca flux inactive, HEK293 Ca counter inactive and HEK293 Ca cntr2 51*.
